Experimental data reported in ChEMBL document CHEMBL1153931.
Converted amounts (≈) assume the structure as drawn.

Columns and labels:
[1] = test system: Bacillus anthracis; assay: Antibacterial activity against Bacillus anthracis Sterne; assay type: functional
[2] = biological target: T1, NH(3)-dependent NAD(+) synthetase (Bacillus anthracis, UniProt Q81RP3); assay: Inhibition of Bacillus anthracis NAD synthetase
T1 sequence (Q81RP3 whole entry): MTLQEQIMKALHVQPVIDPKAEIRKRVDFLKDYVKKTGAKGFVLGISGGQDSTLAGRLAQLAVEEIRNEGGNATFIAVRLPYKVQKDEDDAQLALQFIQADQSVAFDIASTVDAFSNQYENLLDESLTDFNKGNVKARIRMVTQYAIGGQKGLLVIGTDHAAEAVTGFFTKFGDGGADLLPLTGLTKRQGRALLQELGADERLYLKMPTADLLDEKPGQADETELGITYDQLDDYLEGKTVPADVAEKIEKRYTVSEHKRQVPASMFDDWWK
Method in brief: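 Purified B. anthracis NADs (6 μg/ml) in 60 mM HEPPS pH 8.5 with 0.5 mM NH4Cl, 20 mM KCl, 10 mM MgCl2, 0.1 mM NaAD, 2.5% DMSO and 0.3% BOG. Started with 0.2 mM ATP, quenched with guanidine-HCl after 10 min. Compounds tested 600 to 0.6 μM in doubling dilutions. NAD measured by reverse-phase HPLC peak height. IC50 is the average of duplicate runs.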

## COc1ccc(Oc2ccc([N+](=O)[O-])cc2C(=O)Nc2ccc(S(N)(=O)=O)cc2)cc1
[1]
  MIC: > 240 µM

## O=C(CCC(=O)Nc1ccc(Nc2ccccc2)cc1)Nc1ccc(Nc2ccccc2)cc1
[1]
  MIC: > 222 µM

## Cc1cc(C)c2oc(-c3cccc(NC(=O)/C=C/c4cccc([N+](=O)[O-])c4)c3)nc2c1
[1]
  MIC: > 240 µM

## O=C(Nc1cccc(/N=C/c2cc([N+](=O)[O-])ccc2O)c1)c1cccc(Br)c1
[1]
  MIC: > 227 µM

## O=C(Nc1cccc(/N=C/c2cc([N+](=O)[O-])ccc2O)c1)c1ccc(Cl)cc1Cl
[1]
  MIC: > 232 µM

## COc1cccc(NC(=O)Nc2nnc(COc3ccc([N+](=O)[O-])cc3)s2)c1
[1]
  MIC: > 240 µM

## NC(=O)c1c(NC(=S)NC(=O)c2cccc([N+](=O)[O-])c2)sc2c1CCCC2
[1]
  MIC: > 240 µM
[2]
  IC50: 186 µM

## NC(=O)c1ccc(NC(=O)c2ccc(Oc3ccc([N+](=O)[O-])cc3Cl)cc2)cc1
[1]
  MIC: > 240 µM

## N/C(=N\OC(=O)c1ccc(Cl)c(Cl)c1)c1cccc(CSc2ccccn2)c1
[1]
  MIC: > 240 µM

## O=C(Cn1nnc(N2CCOCC2)n1)N/N=C/c1ccc(-c2cccc([N+](=O)[O-])c2)o1
[1]
  MIC: > 240 µM
[2]
  IC50: 109 µM

## COc1ccc(NC(=O)Nc2cccc(NC(=O)Nc3ccc(OC)cc3)c2F)cc1
[1]
  MIC: > 240 µM

## COc1ccc(NC(=O)Nc2ccc(Oc3ncnc4cc(Cl)ccc34)nc2)cc1OC1CCCC1
[1]
  MIC: > 240 µM

## O=C(Nc1cccc(Oc2ccc3c(c2)C(=O)N(c2ccccc2)C3=O)c1)c1cccc([N+](=O)[O-])c1
[1]
  MIC: > 240 µM

## O=C(Nc1cccc(C(=O)Nc2cccc3ccccc23)c1)c1cccc([N+](=O)[O-])c1
[1]
  MIC: > 240 µM

## COc1ccccc1NC(=O)NC(=O)c1ccc(-c2csnn2)cc1
[1]
  MIC: > 240 µM

## COc1ccc(Br)c(-c2nnc(-c3ccccc3NC(=O)NC(=O)c3ccccc3Cl)o2)c1
[1]
  MIC: > 240 µM
[2]
  IC50: 220 µM

## Cc1cc(-c2nnc(CSc3nnc(NC(=O)c4ccc(F)c(Cl)c4)s3)o2)ccc1[N+](=O)[O-]
[1]
  MIC: > 240 µM

## COc1ccccc1NC(=O)COc1ccc(/C=C(/C#N)c2nc3ccccc3[nH]2)cc1
[1]
  MIC: > 240 µM

## Cc1c(NC(=O)c2ccc(N3CCCC3)c([N+](=O)[O-])c2)cccc1-c1nc2ccccc2[nH]1
[1]
  MIC: > 240 µM

## COc1ccc(CCNC(=O)NCc2cccc(CNC(=O)NCCc3ccc(OC)cc3)c2)cc1
[1]
  MIC: > 204 µM

## O=C(Nc1ccc([N+](=O)[O-])cc1)Nc1ccc(S(=O)(=O)Nc2ccc(Cl)c(Cl)c2)cc1
[1]
  MIC: 1.9 µM (≈ 0.915 µg/mL)

## CCc1ccc(S(=O)(=O)Nc2c([N+](=O)[O-])ccc3ccccc23)cc1
[1]
  MIC: 3.8 µM (≈ 1.35 µg/mL)

## O=C1C=C(Nc2ccccc2C(=O)O)C(=O)C=C1Nc1ccccc1C(=O)O
[1]
  MIC: > 264 µM

## O=C(Cn1cc(/C=C/c2[nH]c(=O)[nH]c(=O)c2[N+](=O)[O-])c2ccccc21)Nc1ccc(F)cc1
[1]
  MIC: > 223 µM

## O=C(Nc1ccc([N+](=O)[O-])cc1)c1ccc(-c2nnc(-c3ccccc3)o2)cc1
[1]
  MIC: > 259 µM

## O=C(Nc1ccc(S(=O)(=O)Nc2ncccn2)cc1)Nc1ccc(Cl)c(Cl)c1
[1]
  MIC: 15 µM (≈ 6.57 µg/mL)

## O=[N+]([O-])c1ccc(O)c(/C=N/c2cccc(O)c2)c1
[1]
  MIC: > 387 µM

## N#C/C(=C\c1ccccc1[N+](=O)[O-])C(=O)c1ccccc1
[1]
  MIC: 120 µM (≈ 33.4 µg/mL)
[2]
  IC50: 51 µM

## O=C(COC(=O)c1ccc(NC(=O)c2ccc([N+](=O)[O-])cc2)cc1)c1ccc(F)cc1
[1]
  MIC: > 237 µM

## O=C(Nc1ccc2oc(-c3cc(Br)ccc3Cl)nc2c1)c1cccc([N+](=O)[O-])c1
[1]
  MIC: > 240 µM

## O=C(Nc1ccc(Cc2ccc(NC(=O)c3ccc4c(c3)OCO4)cc2)cc1)c1ccc2c(c1)OCO2
[1]
  MIC: > 240 µM

## O=[N+]([O-])c1ccc(-c2cnc(N/N=C/c3cccc([N+](=O)[O-])c3)nc2)cc1
[1]
  MIC: > 274 µM

## CCOC(=O)C1=C(Nc2cccc3ccccc23)S/C(=C\c2ccc([N+](=O)[O-])cc2)C1=O
[1]
  MIC: > 224 µM

## Nc1ncnc(Nc2ccc(Cl)cc2C(=O)c2ccccc2Cl)c1[N+](=O)[O-]
[1]
  MIC: > 247 µM

## O=C(Nc1ccccc1)Nc1ccc(NC(=O)c2ccc(NC(=O)Nc3ccccc3)cc2)cc1
[1]
  MIC: > 240 µM

## Cc1onc(-c2ccccc2)c1NC(=O)Nc1ccc(Oc2ncnc3cc(Cl)ccc23)nc1
[1]
  MIC: > 240 µM

## O=C(NC(=S)Nc1cc(-c2nc3ccccc3[nH]2)ccc1Cl)c1ccccc1[N+](=O)[O-]
[1]
  MIC: > 240 µM

## Cc1ccc(C(=O)Nc2cccc(-c3nc4ccccc4[nH]3)c2)cc1
[1]
  MIC: > 240 µM

## Nc1c(C(=O)c2ccc([N+](=O)[O-])cc2)sc(Nc2ccccc2)c1-c1nc2ccccc2[nH]1
[1]
  MIC: > 240 µM

## O=C(Nc1ccc(/N=N/c2ccccc2)cc1)c1ccc([N+](=O)[O-])cc1
[1]
  MIC: > 240 µM

## Cc1ccc(-c2nc3cc(Cl)ccc3o2)cc1CC(=O)c1cc([N+](=O)[O-])c(C)c([N+](=O)[O-])c1
[1]
  MIC: > 240 µM

## O=C(CSc1nc(Nc2ccccc2)nc(N2CCOCC2)n1)Nc1ccc([N+](=O)[O-])cc1O
[1]
  MIC: 15 µM (≈ 7.25 µg/mL)

## NC(=O)c1ccc(/N=C/c2cc([N+](=O)[O-])ccc2Cl)cc1
[1]
  MIC: > 329 µM
